Measured values collected from several papers.
Target: cGMP-dependent protein kinase 2 (PRKG2, Homo sapiens, UniProt Q13237)
One construct used (Q13237 1-762): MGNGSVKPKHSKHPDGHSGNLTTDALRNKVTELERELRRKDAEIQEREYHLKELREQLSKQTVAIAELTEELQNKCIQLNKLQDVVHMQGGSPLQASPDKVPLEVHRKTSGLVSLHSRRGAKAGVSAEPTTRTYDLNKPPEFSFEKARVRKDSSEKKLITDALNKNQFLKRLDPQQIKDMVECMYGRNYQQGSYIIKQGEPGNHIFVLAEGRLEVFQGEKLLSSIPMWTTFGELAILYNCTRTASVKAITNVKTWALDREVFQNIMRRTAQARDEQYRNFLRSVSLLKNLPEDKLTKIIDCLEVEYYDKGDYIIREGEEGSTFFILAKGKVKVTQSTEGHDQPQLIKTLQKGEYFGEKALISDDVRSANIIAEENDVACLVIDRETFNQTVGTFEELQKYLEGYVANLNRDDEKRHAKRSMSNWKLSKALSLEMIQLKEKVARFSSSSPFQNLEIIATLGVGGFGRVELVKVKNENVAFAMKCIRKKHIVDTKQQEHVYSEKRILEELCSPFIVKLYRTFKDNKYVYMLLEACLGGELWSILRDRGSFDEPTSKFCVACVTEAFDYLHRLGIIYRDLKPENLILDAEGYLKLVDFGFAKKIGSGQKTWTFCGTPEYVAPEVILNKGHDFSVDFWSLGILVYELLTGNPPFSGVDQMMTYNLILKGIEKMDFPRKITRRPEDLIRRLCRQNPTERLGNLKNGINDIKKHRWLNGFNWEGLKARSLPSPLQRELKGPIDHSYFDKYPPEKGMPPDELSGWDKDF

SMILES	assay	setting	measurement	value
Nc1ncc(-c2nc(N3CCOCC3)nc(N3CCOCC3)n2)c(C(F)F)n1	binding, competition with immobilised ligand	10 µM	remaining binding	90%
Cn1cc(-c2cc(F)cc(N3CCn4c(cc5c4CCCC5)C3=O)c2CO)cc(Nc2ccc(N3CCN(C4COC4)CC3)cn2)c1=O	enzyme activity, inhibitor	0.1 µM	inhibition	11%
COc1ncccc1-c1cnn2ccc(N3CCN(C(=O)OC(C)C)CC3)nc12	binding, competition with immobilised ligand	1 µM	remaining binding	88%
Cc1nn(C)cc1-c1nc2c(N3CCN(Cc4ccc(Cl)cc4)CC3)c(Cl)cnc2[nH]1	binding, competition with immobilised ligand	1 µM	remaining binding	92%
O=c1[nH]c2ccccc2n1C1CCN(Cc2ccc(-c3[nH]c4cc5ncnc5cc4nc3-c3ccccc3)cc2)CC1	cell-free assay	0.5 µM	remaining signal	96.8%
N#CC1(c2ccccn2)CCN(Cc2cc(C(=O)O)c(=O)n3ccccc23)CC1	cell-free assay, competition with immobilised ligand	1 µM	remaining binding	95%
Cn1cc(-c2cccc(N3CCc4c(sc5c4CC(C)(C)C5)C3=O)c2CO)cc(Nc2ccncn2)c1=O	enzyme activity, inhibitor	1 µM	inhibition	2%
CC(C)(C)c1cc(C=C(C#N)C#N)cc(Br)c1O	enzyme activity, inhibitor	0.5 µM	remaining activity	87.6%
Cn1cncc1[C@](O)(COc1ccc(C#N)cc1-c1ccc(OC(F)(F)F)cc1)c1ccc(C#N)cc1	cell-free assay, competition with immobilised ligand	1 µM	remaining binding	100%
